The subject of data set [1] is HIV-1 LTR. The data set can be described thus: HIV-1 LTR-CAT assay in HCT116 WT cells. As to conditions: Flavopiridol, CR8#13, F07#13 100nM, 9AA 1000nM, 48hrs. It is filed as cell-based. The method, boiled down: (§1)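 HIV-1 LTR-CAT plasmid was transfected into HCT116 cells with or without pc-Tat. Six hours later, cells were treated with DMSO or test compound and incubated 48hrs at 37°C in complete DMEM. Dicer-/- extract was used at one tenth the amount of WT extract.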

Data set [2] relates to infected ACH2, J1.1, OM10.1, U1 and uninfected CEM, Jurkat T-cells, and U937 cells. The data set can be described thus: MTT assay on infected and uninfected cells. It is filed as cell-based. As to conditions: 50nM and 10μM. The essentials: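 Cell viability was measured by MTT assay at 50nM and at a high drug level. Uninfected CEM, Jurkat and U937 cells were grown in RPMI 1640 with FBS, L-glutamine and penicillin/streptomycin at 37°C, 5% CO2.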

The conditions of data set [3]: cited from earlier work.
A further data set relates to HIV-1 in monocytes. As to conditions: ref Agbottah et al, 2005; cited from earlier work.
The subject of a further data set is HIV-1 in T-cells. As to conditions: ref Agbottah et al, 2005; cited from earlier work.
The subject of data set [4] is HIV-1 LTR. The data set can be described thus: HIV-1 LTR-CAT assay in HCT116 Dicer-/- cells. It is filed as cell-based. Conditions: HCT116 Dicer-/- compared with HCT116 WT; 100nM; 48hrs. The essentials:
as §1

The test system of the next data set is HIV-1 (pNL4.3). The data set can be described thus: Reverse transcriptase assay, pNL4.3 electroporated U937 cells. As to conditions: Flavopiridol 200nM, 48 hours post drug treatment. It is filed as cell-based.
Data set [5] has as its system HIV-1 LTR. The data set can be described thus: Luciferase assay in TSA treated TZM-bl cells. The data set is classed as cell-based. Conditions: TSA treatment. The essentials: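 TZM-bl cells, which carry a stably integrated HIV-1 LTR-luciferase reporter, were treated with TSA for 7 days and then with test compound. Firefly luciferase activity was measured with the BrightGlo Luciferase Assay.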

The subject of data set [6] is HIV-1 LTR. The data set can be described thus: ChIP assay on the HIV-1 LTR in TZM-bl cells. It is filed as cell-based. Conditions: TSA for 7 days. The essentials: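 TZM-bl cells carry an integrated HIV-1 LTR and were grown in DMEM with 10% FBS, 2mM L-glutamine and antibiotics. Cells were treated 7 days with sub-lethal TSA, then switched to complete medium and transfected with TAR-WT or control TAR-D RNA. ChIP was done on day 8 with HDAC-1 and Ago2 antibodies. Precipitated DNA was amplified with 0.1uM HIV-1 LTR primers.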

As to `Nc1c2ccccc2nc2ccccc12` [9AA, 9-Aminoacridine], the “Inhibition of Tat-mediated HIV-1 LTR transcription (CAT assay)” value with HIV-1 LTR [1] was “moderate effects”.

On to `CC[C@H](CO)Nc1nc(NCc2ccc(-c3ccccn3)cc2)c2ncn(C(C)C)c2n1` [CR8], for which the “Cell killing of uninfected cells (MTT assay)” value in data set [2] is reported as “some cell killing of uninfected cells”. The “Potency relative to Cyc202” value in data set [3] is reported as “roughly 25 times”.

For `CC[C@H](CO)Nc1nc(NCc2ccccc2)c2ncn(C(C)C)c2n1` [Cyc202, R-roscovitine], the “Inhibition of HIV-1 in monocytes” value with HIV-1 in monocytes was “not in monocytes”. The “Inhibition of HIV-1 in T-cells” value in the data set with HIV-1 in T-cells is on record as “effective inhibitor”.

Take `CN1CC[C@H](c2c(O)cc(O)c3c(=O)cc(-c4ccccc4Cl)oc23)[C@H](O)C1` [Flavopiridol]: the “Inhibition of Tat-mediated HIV-1 LTR transcription (CAT assay)” value in the data set with HIV-1 LTR [4] was “less potent”; in the data set on HIV-1 LTR [1], “inhibited viral transcription significantly better in cells that contained Dicer”. Moreover, the “RT levels in supernatant” value in the data set on HIV-1 (pNL4.3) was “able to decrease RT levels in both cell lines”.

With `CC(/C=C/C(=O)NO)=C\[C@@H](C)C(=O)c1ccc(N(C)C)cc1` [TSA, Trichostatin-A], the “Luciferase activity of integrated HIV-1-Luc” value with HIV-1 LTR [5] was “increased Luciferase activity”. For the same compound, the “Association of HDAC-1 and Ago2 with the HIV-1 LTR (ChIP)” value in the data set on HIV-1 LTR [6] is given as “association was lost”.

Source of the values: article PMC2902143 (Journal of RNAi and Gene Silencing : An International …, 2010).
